The values that follow come from PMC3755765 (ChemMedChem, 2013).

SMILES strings stand for the structures. In brackets after ≈: the same amount, converted by molar mass. Several values for one entry are separate records, joined by “and”; a condition that tells them apart may be missing. Equal values may be shown once. Entries after “also recorded” stand apart in the source; their conditions may differ. Read-outs that look alike come from different tables or passages of the source.

In series [1] the target is T1, TgENR (Toxoplasma gondii, UniProt Q6UCJ9).
T1 sequence (Q6UCJ9 28-417): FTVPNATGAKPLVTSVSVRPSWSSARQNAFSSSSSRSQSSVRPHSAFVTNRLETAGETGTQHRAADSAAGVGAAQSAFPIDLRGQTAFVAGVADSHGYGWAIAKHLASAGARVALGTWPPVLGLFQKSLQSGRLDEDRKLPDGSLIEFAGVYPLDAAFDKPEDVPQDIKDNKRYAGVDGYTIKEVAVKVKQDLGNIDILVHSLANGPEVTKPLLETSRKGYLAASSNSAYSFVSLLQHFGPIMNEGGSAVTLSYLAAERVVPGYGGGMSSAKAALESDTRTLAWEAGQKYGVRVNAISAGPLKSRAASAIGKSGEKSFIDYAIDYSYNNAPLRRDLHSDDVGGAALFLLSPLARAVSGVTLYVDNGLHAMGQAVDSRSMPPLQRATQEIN
Nature of the series: TgENR enzyme assay. The format is biochemical. The conditions noted are these: for inhibition at 1 µM: read-out: Cpd. conc. [1 μM]/% Inh.: percentage of inhibition of TgENR; for Activity in the enzyme-based assay: purified TgENR; for TgENR IC50 fold lower than that of analog 9c: 38 and 54 nM vs 130 nM.

The test system of series [2] is T. gondii tachyzoites. Nature of the series: Parasite tissue culture assay: inhibition of T. gondii tachyzoites in HFF. It is filed as cell-based, Toxoplasma gondii. The conditions noted are these: for MIC50 / IC50: Toxoplasma gondii; for Activity in the parasite-based assay: T. gondii tachyzoites.
In series [3] the test system is Human Foreskin Fibroblasts (HFF). As to the kind of experiment: Toxicity for host cells. The conditions noted are these: for Parasite tissue culture assay HFF (HFF toxicity): human foreskin fibroblasts, highest concentration tested 10 μM.
Series [4] has as its system P. falciparum strain D6 (CDC/Sierra Leone). Nature of the series: Malaria SYBR Green I-based fluorescence assay, strain D6. It is filed as cell-based. The conditions noted are these: Plasmodium falciparum, D6, 72 h, read-out: SYBR Green D6 IC50. The essentials:
(§1)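 Late-ring or early-trophozoite parasites at 0.3% starting parasitemia and 2% hematocrit were added to plates predosed with quadruplicate 12-point two-fold dilutions in DMSO (final […]), with mefloquine as reference. Plates were incubated 72 h at 37°C under 5% CO2/5% O2/90% N2, lysed with Tris/EDTA/Triton X/saponin buffer with SYBR Green I (final 10x), kept dark 24 h at RT, and read as RFU. A chloroquine batch control at 2000 ng/ml validated each run.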

Series [5] relates to P. falciparum strain TM91C235 (WRAIR, Thailand, chloroquine resistant). As to the kind of experiment: Malaria SYBR Green I-based fluorescence assay, strain TM91C235. It is filed as cell-based. The conditions noted are these: Plasmodium falciparum, 72 h, read-out: SYBR Green C235 IC50. An outline of the steps:
as §1

Setting [6] is: 72 h, read-out: Parasite tissue culture assay MIC50.

With `Oc1cc(Cl)ccc1Oc1ccc(CNc2ccccc2)cc1Cl` [Compound 41b, 5-Chloro-2-[2-chloro-4-[(phenylamino)methyl]phenoxy]phenol], the inhibition at 1 µM in series [1] came to 94%. In series [2] (setting [6]), the MIC50 is above 10 µM. Moreover, the “Parasite tissue culture assay HFF (HFF toxicity)” value (“Parasite tissue culture assay HFF” for short) in series [3] is above 10 µM.
Take `CCCCN(CCCC)C(=O)c1ccc(Oc2ccc(Cl)cc2Cl)c(O)c1` [Compound 30b, 4-(2,4-Dichlorophenoxy)-3-hydroxy-N,N-dibutylbenzamide]: the IC50 is 400 nM and 0.166 µg/mL in series [4]; 600 nM and 0.247 µg/mL in series [5]. For the same compound, in series [1], the inhibition at 1 µM was found to be 44%. In addition, in series [2] (setting [6]), the MIC50 was above 10 µM. Further, in series [3], the “Parasite tissue culture assay HFF” value is above 10 µM.
With `O=C(c1ccccc1)c1ccc(Oc2ccc(Cl)cc2Cl)c(O)c1` [Compound 43b, [4-(2,4-Dichlorophenoxy)-3-hydroxyphenyl](phenyl)methanone], in series [4], the IC50 was above 2 µg/mL. Also, in series [1], the IC50 is 750 nM, the “Activity in the enzyme-based assay” value was “only weak activity; also recorded: only weak inhibition” and the inhibition at 1 µM was found to be 78%. Also, the IC50 in series [5] is above 2 µg/mL. For the same compound, the “Activity in the parasite-based assay” value in series [2] is reported as “ineffective”. In series [2] (setting [6]), the MIC50 was above 10 µM. The “Parasite tissue culture assay HFF” value in series [3] is above 10 µM.
Take `N#Cc1ccc(Oc2ccc(Cl)cc2Cl)c(O)c1` [Compound 27, 4-(2,4-Dichlorophenoxy)-3-hydroxybenzonitrile]: the inhibition at 1 µM in series [1] was 97%. In addition, the MIC50 in series [2] (setting [6]) turned out to be 2 µM (≈ 0.56 µg/mL). Moreover, the “Parasite tissue culture assay HFF” value in series [3] was above 10 µM.
As for `O=C(NCc1ccc(Oc2ccc(Cl)cc2O)c(Cl)c1)c1ccc2cc(O)ccc2c1` [Compound 37d, N-[3-Chloro-4-(4-chloro-2-hydroxyphenoxy)benzyl]-6-hydroxynaphthalene-2-carboxamide], in series [1], the “Activity in the enzyme-based assay” value is given as “Reasonable activity” and the inhibition at 1 µM stood at 89%. For the same compound, the IC50 in series [2] (setting [6]) is above 10000 nM.
As for `Cc1cc(C(=O)NCc2ccc(Oc3ccc(Cl)cc3O)c(Cl)c2)no1` [Compound 37a, N-[3-Chloro-4-(4-chloro-2-hydroxyphenoxy)benzyl]-5-methyl-1,2-oxazole-3-carboxamide], the inhibition at 1 µM in series [1] is 88%. For the same compound, the “Activity in the parasite-based assay” value in series [2] is listed as “activity comparable to or better than that of triclosan”. The MIC50 in series [2] (setting [6]) is 5 µM (≈ 1.97 µg/mL).
Regarding `CCCCCCNCc1ccc(Oc2ccc(Cl)cc2Cl)c(O)c1` [Compound 39c, 2-(2,4-Dichlorophenoxy)-5-[(hexylamino)methyl]phenol], in series [4], the IC50 was 2.75 µM and 0.857 µg/mL. Moreover, in series [1], the “Activity in the enzyme-based assay” value is “completely inactive” and the inhibition at 1 µM stood at 16%. In series [5], the IC50 was above 2 µg/mL. The “Activity in the parasite-based assay” value in series [2] is “activity comparable to or better than that of triclosan”. Also, in series [2] (setting [6]), the MIC50 stood at 3 µM (≈ 1.1 µg/mL).
Take `Oc1cc(-c2cc(-c3ccccc3)on2)ccc1Oc1ccc(Cl)cc1Cl` [Compound 20b, 2-(2,4-Dichlorophenoxy)-5-(5-phenyl-1,2-oxazol-3-yl)phenol]: in series [1], the “Activity in the enzyme-based assay” value is “completely inactive” and the inhibition at 1 µM is 40%. Also, the “Activity in the parasite-based assay” value in series [2] is “completely inactive”. Moreover, in series [2] (setting [6]), the MIC50 was above 10 µM. Also, the “Parasite tissue culture assay HFF” value in series [3] was above 10 µM.
Regarding `Oc1cc(Cl)ccc1Oc1ccc(-c2cc(-c3ccccc3)on2)cc1Cl` [Compound 24b, 5-Chloro-2-[2-chloro-4-(5-phenyl-1,2-oxazol-3-yl)phenoxy]phenol], in series [1], the IC50 is 28 nM and the inhibition at 1 µM stood at 88%. Further, the MIC50 in series [2] (setting [6]) was 10 µM (≈ 3.98 µg/mL). Also, in series [3], the “Parasite tissue culture assay HFF” value is above 10 µM.
In the case of `CCCCc1cn(Cc2ccc(Oc3ccc(Cl)cc3O)c(Cl)c2)nn1` [Compound 16a, 2-[4-[(4-Butyl-1H-1,2,3-triazol-1-yl)methyl]-2-chlorophenoxy]-5-chlorophenol], the “TgENR IC50 fold higher than that of 16c” value in series [1] (43 vs 26 nM) was found to be 1.6 fold. Moreover, the inhibition at 1 µM in series [1] turned out to be 90%. For the same compound, the MIC50 in series [2] (setting [6]) was found to be 0.25 µM (≈ 0.0981 µg/mL). Besides, the IC50 in series [2] (read-out: IC50 (MIC50) against Toxoplasma gondii tachyzoites) was 250 nM. In series [3], the “Toxicity to the host cells” value was “without apparent toxicity to the host cells” and the “Parasite tissue culture assay HFF” value was above 10 µM.
Regarding `Oc1cc(Cn2cc(-c3ccccc3)nn2)ccc1Oc1ccc(Cl)cc1Cl` [Compound 9b, 2-(2,4-Dichlorophenoxy)-5-[(4-phenyl-1H-1,2,3-triazol-1-yl)methyl]phenol], in series [1], the IC50 was 54 nM, the “TgENR IC50 fold lower than that of analog 9c” value is reported as around 2 fold and the inhibition at 1 µM turned out to be 93%. Moreover, in series [2], the “Activity in the parasite-based assay” value is “inactive”. For the same compound, the MIC50 in series [2] (setting [6]) was above 10 µM. Also, the “Parasite tissue culture assay HFF” value in series [3] was above 10 µM.
As to `CCCCCCNCc1ccc(Oc2ccc(Cl)cc2O)c(Cl)c1` [Compound 41a, 5-Chloro-2-[2-chloro-4-[(hexylamino)methyl]phenoxy]phenol], in series [1], the “Activity in the enzyme-based assay” value was “completely inactive” and the inhibition at 1 µM amounted to 25%. For the same compound, the “Activity in the parasite-based assay” value in series [2] is listed as “activity comparable to or better than that of triclosan”. Also, in series [2] (setting [6]), the MIC50 came to 1 µM (≈ 0.368 µg/mL). Besides, in series [3], the “Parasite tissue culture assay HFF” value was above 10 µM.
In the case of `Cc1cc(C(=O)NCc2ccc(Oc3ccc(Cl)cc3Cl)c(O)c2)no1` [Compound 33, N-[4-(2,4-Dichlorophenoxy)-3-hydroxybenzyl]-5-methyl-1,2-oxazole-3-carboxamide], the inhibition at 1 µM in series [1] came to 96%. Further, in series [2] (setting [6]), the MIC50 came to 10 µM (≈ 3.93 µg/mL).
Regarding `C[Si](C)(C)c1cc(-c2ccc(Oc3ccc(Cl)cc3Cl)c(O)c2)no1` [Compound 20c, 2-(2,4-Dichlorophenoxy)-5-[5-(trimethylsilyl)-1,2-oxazol-3-yl]phenol], the inhibition at 1 µM in series [1] came to 25%. Also, the MIC50 in series [2] (setting [6]) was 7 µM (≈ 2.76 µg/mL). In addition, the “Parasite tissue culture assay HFF” value in series [3] was above 10 µM.
Turning to `COc1cc(Cn2cc(CCO)nn2)ccc1Oc1ccc(Cl)cc1Cl` [Compound 8d, 2-[1-[4-(2,4-Dichlorophenoxy)-3-methoxybenzyl]-1H-1,2,3-triazol-4-yl]ethanol], in series [1], the “Activity in the enzyme-based assay” value is listed as “lack of activity” and the inhibition at 1 µM turned out to be 12%. The “Activity in the parasite-based assay” value in series [2] is “lack of activity”. Besides, the MIC50 in series [2] (setting [6]) was above 10 µM. The “Parasite tissue culture assay HFF” value in series [3] was above 10 µM.
Regarding `CCCCc1cc(-c2ccc(Oc3ccc(Cl)cc3O)c(Cl)c2)no1` [Compound 24a, 2-[4-(5-Butyl-1,2-oxazol-3-yl)-2-chlorophenoxy]-5-chlorophenol], in series [1], the IC50 was 18 nM and the inhibition at 1 µM is 92%. Also, the MIC50 in series [2] (setting [6]) came out at 8 µM (≈ 3.03 µg/mL). In addition, in series [3], the “Parasite tissue culture assay HFF” value was above 10 µM.
As to `Oc1cc(Cl)ccc1Oc1ccc(Cn2cc(-c3ccccc3)nn2)cc1Cl` [Compound 16b, 5-Chloro-2-[2-chloro-4-[(4-phenyl-1H-1,2,3-triazol-1-yl)methyl]phenoxy]phenol], the inhibition at 1 µM in series [1] was 82%. In addition, the “Activity in the parasite-based assay” value in series [2] is “activity comparable to or better than that of triclosan”. Moreover, the MIC50 in series [2] (setting [6]) was determined as 1 µM (≈ 0.412 µg/mL). In series [3], the “Parasite tissue culture assay HFF” value was above 10 µM.
On to `O=C(NCc1ccc(Oc2ccc(Cl)cc2O)c(Cl)c1)c1cc(-c2ccccc2)on1` [Compound 37b, N-[3-Chloro-4-(4-chloro-2-hydroxyphenoxy)benzyl]-5-phenyl-1,2-oxazole-3-carboxamide], for which the inhibition at 1 µM in series [1] was found to be 80%. The MIC50 in series [2] (setting [6]) is above 10 µM.
With `CCCCc1cn(Cc2ccc(Oc3ccc(Cl)cc3Cl)c(O)c2)nn1` [Compound 9a, 5-[(4-Butyl-1H-1,2,3-triazol-1-yl)methyl]-2-(2,4-dichlorophenoxy)phenol], in series [1], the IC50 is 38 nM, the “TgENR IC50 fold lower than that of analog 9c” value is given as “approximately 3 fold” and the inhibition at 1 µM was found to be 94%. For the same compound, the “Activity in the parasite-based assay” value in series [2] is “inactive”. Further, the MIC50 in series [2] (setting [6]) is above 10 µM. In series [3], the “Parasite tissue culture assay HFF” value is above 10 µM.
Take `CCCCc1cc(-c2ccc(Oc3ccc(Cl)cc3Cl)c(O)c2)no1` [Compound 20a, 5-(5-Butyl-1,2-oxazol-3-yl)-2-(2,4-dichlorophenoxy)phenol]: in series [1], the “Activity in the enzyme-based assay” value is “completely inactive” and the inhibition at 1 µM came to 59%. Besides, in series [2], the “Activity in the parasite-based assay” value is “completely inactive”. Moreover, the MIC50 in series [2] (setting [6]) was above 10 µM. In addition, in series [3], the “Parasite tissue culture assay HFF” value was above 10 µM.

Broadly, the MIC50 is the lowest concentration that inhibits either 50% of growth or 50% of the strains tested, depending on the study.
